In BindingDB's records for doi:10.1021/jm00107a020 (Pfizer, 1991):

Target: Aldo-keto reductase family 1 member B1 (Homo sapiens, UniProt P15121)
Assay: In vitro inhibition of human placental aldose reductase.
How it was run: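 Human placental aldose reductase, partly purified (placentae homogenized in 0.1 M K phosphate pH 7.0 with 5 mM 2-mercaptoethanol, spun 33000g, peak fractions pooled). Assay in 50 mM K phosphate pH 7.1 with 0.4 M ammonium sulfate, 0.067 mM NADPH, 1.0 mM DL-glyceraldehyde; enzyme set to 4 milliunits; NADPH oxidation at 340 nm, 25 °C, 10 min. IC50 by log linear regression.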

| SMILES | IC50 [µM] |
| --- | --- |
| CCOC(=O)C1CN(Cc2ccccc2Cl)C(=O)C1=O (configuration not stated) | 2.3 |
| CCOC(=O)C1CN(Cc2cccc3ccccc23)C(=O)C1=O (configuration not stated) | 2.3 |
